Only some compounds are listed: those with a hit (about 1.8% of all), similar ones and a draw of the others.
M4 antag: human M4 muscarinic receptor antagonists, primary screen, CHO cells, Fluo-8 calcium fluorescence; Muscarinic acetylcholine receptor M4 (Homo sapiens), P08173; CHO-hM4 cells, ACh EC80; inhibition, % at 3 µM; actives 0.73% (n = 360,000);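 active = inhibition above its plate's cutoff, the mean inhibition of sample wells plus 3 SD, cut at about 27% in these data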
Target sequence (P08173 whole entry, looked up): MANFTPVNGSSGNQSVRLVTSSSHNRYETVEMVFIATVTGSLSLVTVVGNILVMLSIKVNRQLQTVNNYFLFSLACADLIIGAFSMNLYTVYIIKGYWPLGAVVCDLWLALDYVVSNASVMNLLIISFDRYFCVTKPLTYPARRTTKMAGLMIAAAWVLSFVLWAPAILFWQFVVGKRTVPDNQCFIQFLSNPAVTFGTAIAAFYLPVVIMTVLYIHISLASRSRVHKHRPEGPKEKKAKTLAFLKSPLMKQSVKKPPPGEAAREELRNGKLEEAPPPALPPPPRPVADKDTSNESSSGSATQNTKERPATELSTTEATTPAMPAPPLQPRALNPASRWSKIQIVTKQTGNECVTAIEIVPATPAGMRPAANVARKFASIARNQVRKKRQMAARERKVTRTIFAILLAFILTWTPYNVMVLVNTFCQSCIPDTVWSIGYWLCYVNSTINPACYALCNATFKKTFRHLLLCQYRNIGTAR
M5 ag: human M5 muscarinic receptor agonists, primary screen, CHO-K1 cells, Fluo-8 calcium fluorescence. Muscarinic acetylcholine receptor M5 (Homo sapiens), P08912. CHO-K1 hM5 cells; 0% DMSO wells, 100% maximal acetylcholine response. activation, % at 3 µM. actives 0.19% (n = 360,000). AID 624037, 2012;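 active = activation above the run's mean over test compounds plus 3 SD, cut at about 23% in these data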;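 also: signal is peak over basal fluorescence ratio across the kinetic read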
M4 ag: human M4 muscarinic receptor agonists, primary screen, CHO-K1 cells, Fluo-8 calcium fluorescence; Muscarinic acetylcholine receptor M4 (Homo sapiens), P08173; CHO-K1 hM4/Gqi5; vehicle 0%, full acetylcholine response 100%; activation, % at 3 µM; actives 0.14% (n = 360,000); AID 624127, 2012;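 active = activation above the run mean over all test wells plus 3 SD, cut at about 32% in these data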;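 also: peak over basal fluorescence ratio per well then scaled between controls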
M4 PAM: human M4 muscarinic receptor positive allosteric modulators, primary screen, CHO-K1 cells, Fluo-8 calcium fluorescence | Muscarinic acetylcholine receptor M4 (Homo sapiens), P08173 | CHO-K1 hM4/Gqi5, ACh EC20; 0% = ACh EC20, 100% = maximal ACh | activation, % at 3 µM | actives 0.4% (n = 360,000);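 active = activation above its plate's cutoff, the mean activation of sample wells plus 3 SD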
M5 PAM: human M5 muscarinic receptor positive allosteric modulators, primary screen, CHO-K1 cells, Fluo-8 calcium fluorescence. CHO-K1 hM5, ACh EC20 PAM; 0% = ACh EC20, 100% = ACh EC100. actives 0.3% (n = 360,000). activation, % at 3 µM. Muscarinic acetylcholine receptor M5 (Homo sapiens), P08912;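 active = activation above the run cutoff, the mean activation of all test compounds plus 3 SD, cut at about 18% in these data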
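System – CHO-K1 hM5 cells · Compound – 3 µM, single dose · Incubation – compound preincubation 140 s before EC20 acetylcholine addition · Technique – Fluo-8 calcium fluorescence · Measure – Max/basal fluorescence ratio as % of EC20–EC100 ACh window · Benchmarks – low control EC20 acetylcholine (0%), high control EC100 acetylcholine (100%) · Replication – singlicate, one well per test compound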
M5 antag: human M5 muscarinic receptor antagonists, primary screen, CHO cells, Fluo-8 calcium fluorescence; CHO-hM5 cells, ACh EC80; inhibition, % at 3 µM; actives 0.59% (n = 360,000);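 active = inhibition above a per-plate cutoff, the mean of that plate's test compounds plus 3 SD, cut at about 27% in these data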
Each line names hits and unclear results; the compound was inactive in the other large screens; ! = not confirmed by another sample.

CC1CCN(CCC(=O)Nc2ccc(F)c(F)c2)CC1	none
CCCCn1nnnc1C(c1cccs1)N1CCN(C/C=C/c2ccccc2)CC1 (centres undefined)	none
CN1CCC(n2[nH]c(-c3ccccc3)c(Cc3ccccc3)c2=O)CC1	M4 antag 98, M5 antag 98
COc1cc2ncnc(N[C@H](C)c3ccccc3)c2cc1OC	none
C/C(=N\NC(=O)c1ccc(NS(=O)(=O)c2cccs2)cc1)c1cccs1	none
COc1cccc(NC(=O)Cn2c(CCC(=O)O)ccc2-c2cccs2)c1	M5 PAM 19
CCOC(=O)c1c(NC(=O)COC)sc(C)c1C	none
CC(=O)Nc1ccc2c(c1)Cc1cc(N3C(=O)C=CC3=O)ccc1-2	M4 antag 33
O=C(CN1CCC(NC(=O)C2CCCCC2)CC1)NCc1ccco1	none
COc1ccc(-c2c[n+](CC(=O)N3c4ccccc4Sc4ccccc43)c3n2CCC3)cc1	M4 antag 53, M5 antag 41
O=C(CN1CCCCCC1)N1c2ccccc2C=Cc2ccccc21	M4 antag 95.2, M5 antag 79.6
COc1cccc(CN(C)C(=O)c2ccc(S(=O)(=O)Nc3cccc(C)c3C)cc2)c1OC	none
Cc1noc(C)c1C(=O)N1CCC1(C)C(=O)NS(=O)(=O)Cc1cccc(Cl)c1 (centres undefined)	none
Cc1[nH]c2ccccc2c1CCNS(=O)(=O)c1ccc(S(N)(=O)=O)cc1	M4 PAM 16
O=C(NCc1ccccc1)C1=C[C@H](c2coc3ccccc3c2=O)C[C@H](OCCCCO)O1	none
CC(=O)c1c(N)c(C#N)c(C)n1-c1ccc(Br)cc1	M5 PAM 35, M5 antag 27
COc1cc(/C=C2\SC(=Nc3ccccc3)NC2=O)cc(Cl)c1O	M4 antag 44, M5 ag 64, M4 ag 84, M5 antag 45
CN(C)c1ccc(/C=C/C(=O)c2ccc3c(c2)OCO3)cc1	M4 antag 27, M5 ag 76, M4 ag 121
CCc1nc2ccc(C(=O)Nc3cccc(NS(C)(=O)=O)c3)cn2c1N(C)CCN1CCOCC1	none
c1ccc(Nc2ncnc3sc4c(c23)CCC4)cc1	none
COc1ccc(-c2cc(=O)oc3cc(OC(C)C(=O)NCc4ccccn4)ccc23)cc1 (centres undefined)	none
O=[N+]([O-])c1cnc(Sc2ccncn2)s1	M4 antag 32
CC(C)CC(NC(=O)c1ccccc1NC(=O)c1ccccc1)C(=O)O (centres undefined)	none
O=c1[nH]c(C2CCN(S(=O)(=O)c3ccc4c(c3)OCCO4)CC2)nc2c1nnn2Cc1ccccc1	M4 antag 90
Nn1c(SCc2cccc(F)c2)nnc1-c1cccnc1	none
CC1=CC(=O)C=C(C)C1=NOS(=O)(=O)c1ccccc1	M4 antag 32.5, M5 ag 23.5, M5 antag 41.4
Cc1ccc2c(c1)C(=O)C(=O)N2Cc1ccc(F)cc1	none
CCc1cccc(C)c1NC(=O)C1=C(C(=O)O)CCCC1	M4 antag 28
O=C(NCc1cccs1)c1ccc2sc([C@@H]3O[C@H](CO)[C@H](O)[C@H](O)[C@H]3O)nc2c1	M4 PAM 16
O=C1NC2c3ccccc3C(=O)N2c2c1cnn2-c1ccccc1 (centres undefined)	M4 PAM 17.8
Cc1cccc(C)c1NC(=O)c1ccc([N+](=O)[O-])s1	M4 PAM 25
Nc1nc2ccccc2n1CCOc1ccc(F)cc1	none
C#CCOCCOCCOCCNc1nc(N2CCN(C(=O)C([C@@H](C)O)n3cc([C@@H](N)CCCCN)nn3)CC2)nc(N2CCN(C(=O)[C@H](CC(N)=O)n3cc(C(N)[C@@H](C)CC)nn3)CC2)n1 (some centres undefined)	M4 antag 35.0
COc1ccc(NC(=O)c2cc(-c3cc(Cl)ccc3C)n[nH]2)cn1	none
O=C(O)c1cc(Cl)n[nH]c1=O	none
O=C(COc1ccc(Cl)cc1)Nc1ncc([N+](=O)[O-])s1	M5 antag 31
CC(C)(C)c1ccc(OCC(O)CS(=O)(=O)c2ccccn2)cc1 (centres undefined)	none
O=C(COC(=O)[C@@H]1CC(O)CN1S(=O)(=O)c1ccc2c(c1)OCCO2)Nc1cc(F)ccc1F (some centres undefined)	none
Cc1cc(Br)cn2c(Cc3ccsc3)c(-c3ccc(Cl)cc3)nc12	none
CCC(OC(=O)c1ccco1)C(=O)NC1CCCC1 (centres undefined)	none
Cc1ccc(NC(=O)c2ccc(Cl)c(N3C(=O)C=CC3=O)c2)cc1	none
CCc1nnc(NC(=O)c2ccc(S(=O)(=O)N(CC)Cc3ccccc3)cc2)o1	none
COc1cc2nc(C3CCC3)nc(N3CCN(c4ccccc4OC)CC3)c2cc1OC	M4 antag 43
CN1[C@@H](Cc2ccccc2)COc2cc(N3CCSCC3)ccc2S1(=O)=O	none
C=CCn1c(O)c2ccc(C(=O)N=NC(=O)COc3ccccc3F)cc2c1O	none
CC1CCCCN1C(C(=O)O)c1ccccc1 (centres undefined)	none
O=C(Cc1cc(=O)[nH][nH]1)N/N=C/C(Cl)=C/c1ccccc1	M4 PAM 35!
CCN1CCN(CC(=O)N2N=C(c3cccs3)CC2c2ccc(OC)c(OC)c2)C(=O)C1=O (centres undefined)	none
O=C(NNC1CC(=O)N(c2ccc(Br)cc2)C1=O)c1ccco1 (centres undefined)	none
Nc1ccc(-c2c3ccc(=O)cc-3oc3cc(O)ccc23)c(C(=O)O)c1	M5 ag 270, M4 ag 426, M5 antag 42
C#C[C@]1(OC(C)=O)CCC2C3CCC4=CC(=O)CC[C@@H]4C3CC[C@@]21C (some centres undefined)	M5 ag 27
COC(=O)COc1ccc(S(=O)(=O)NCc2ccncc2)cc1	M5 antag 27.9
CCOc1ccccc1-c1cc(C(=O)Nc2ccc(C(=O)O)cc2)c2ccccc2n1	M4 PAM 13.9
Cc1ccc(S(=O)(=O)NC(=O)C2(C)CCN2C(=O)c2cccc(F)c2)cc1 (centres undefined)	none
COc1ccc(-c2csc(NC(=O)c3ccc(S(C)(=O)=O)cc3)n2)cc1	M5 ag 23

Screening data as filed in PubChem BioAssay.
